According to ChEMBL document CHEMBL3085726, “Tumor-targeting with novel non-benzoyl 6-substituted straight chain pyrrolo[2,3-d]pyrimidine antifolates via cellular uptake by folate receptor α and inhibition of de novo purine nucleotide biosynthesis” (J Med Chem, 2013):
Calls of active or inactive are those of the source. The calls are words filed in the database; no cut-off is given here.

Assays:
[1] = Growth inhibition of Chinese hamster R2(VC) cells after 96 hrs by CellTiter-blue assay; details: Cricetulus griseus
[2] = test system: R2; test: Growth inhibition of Chinese hamster R2 cells expressing human PCFT4 after 96 hrs by CellTiter-blue assay; type: functional, cell-based, Cricetulus griseus; details: R2, 96 h
[3] = Growth inhibition of Chinese hamster PC43-10 cells after 96 hrs by CellTiter-blue assay; type: functional, cell-based; details: Cricetulus griseus, PC43-10, 96 h
[4] = Growth inhibition of Chinese hamster MTXRII-OuaR2-4 cells after 96 hrs by CellTiter-blue assay; details: Cricetulus griseus
[5] = Growth inhibition of Chinese hamster RT16 cells after 96 hrs by CellTiter-blue assay in presence of folic acid; type: functional, cell-based; details: Cricetulus griseus, RT16, 96 h
Outline: (§1)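 RT16 cells were first kept 3 days in folate-free RPMI. Cells were exposed to a drug concentration range with or without 200 nM folic acid to block FR uptake. After 96 h, CellTiter-blue fluorescence was read.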

[6] = test system: KB; test: Growth inhibition of human KB cells expressing human RFC/FRalpha/PCFT after 96 hrs by CellTiter-blue assay in presence of folic acid; type: functional, cell-based
[7] = Growth inhibition of Chinese hamster D4 cells after 96 hrs by CellTiter-blue assay; type: functional, cell-based; details: Cricetulus griseus, D4, 96 h
[8] = Growth inhibition of Chinese hamster RT16 cells after 96 hrs by CellTiter-blue assay; type: functional, cell-based; details: Cricetulus griseus, RT16, 96 h; outline: as §1
[9] = Growth inhibition of Chinese hamster D4 cells after 96 hrs by CellTiter-blue assay in presence of folic acid; type: functional, cell-based; details: Cricetulus griseus, D4, 96 h
[10] = test system: KB; test: Growth inhibition of human KB cells expressing human RFC/FRalpha/PCFT after 96 hrs by CellTiter-blue assay; type: functional, cell-based
[11] = target: Folate receptor beta (Homo sapiens) (UniProt P14207); test: Displacement of [3H]-folic acid from human folate receptor-beta expressed in Chinese hamster D4 cells after 15 mins; type: cell-based
Sequence of Folate receptor beta (Homo sapiens) (P14207 17-230 limits assumed): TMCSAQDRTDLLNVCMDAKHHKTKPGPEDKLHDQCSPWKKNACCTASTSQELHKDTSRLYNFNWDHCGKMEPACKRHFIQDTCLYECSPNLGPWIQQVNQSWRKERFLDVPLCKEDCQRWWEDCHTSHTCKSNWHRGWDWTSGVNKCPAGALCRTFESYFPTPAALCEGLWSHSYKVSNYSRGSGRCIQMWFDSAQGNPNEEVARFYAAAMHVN
Outline: (§2)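 Cells (~1.6x10^6) rinsed with DPBS, then acidic buffer (10 mM sodium acetate, 150 mM NaCl, pH 3.5) to strip bound folate. Washed with ice-cold HEPES-buffered saline, pH 7.4. Incubated 15 min at 0°C with [3H]folic acid (50 nM, 0.5 Ci/mmol) plus a range of unlabeled ligand concentrations. Bound label normalized to protein (pmol/mg). […] Triplicate.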

[12] = target: Thymidylate synthase (Homo sapiens) (UniProt P04818); test: Inhibition of recombinant TS (unknown origin)
Sequence of Thymidylate synthase (Homo sapiens) (P04818 2-313 limits assumed): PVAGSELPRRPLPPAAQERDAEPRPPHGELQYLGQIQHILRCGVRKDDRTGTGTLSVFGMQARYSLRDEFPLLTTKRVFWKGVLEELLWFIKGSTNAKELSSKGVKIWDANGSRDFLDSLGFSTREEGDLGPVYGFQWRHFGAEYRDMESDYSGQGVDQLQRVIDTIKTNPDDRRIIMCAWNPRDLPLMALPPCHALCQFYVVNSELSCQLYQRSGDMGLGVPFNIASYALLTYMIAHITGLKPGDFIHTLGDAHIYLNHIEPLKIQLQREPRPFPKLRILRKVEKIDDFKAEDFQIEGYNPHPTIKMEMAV

[13] = test system: KB; test: Growth inhibition of human KB cells by CellTiter Blue fluorescence dye-based assay in presence of thymidine; type: functional, cell-based
Outline: (§3)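 KB cells in complete folate-free RPMI 1640 with 2 nM leucovorin were exposed to a drug concentration range. Co-additions were adenosine (60 μM), thymidine (10 μM), both together, or AICA (320 μM). Cell density was read by CellTiter Blue fluorescence and normalized to drug-free cells. Data are representative of triplicate experiments.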

[14] = target: Folate receptor alpha (Homo sapiens) (UniProt P15328); test: Displacement of [3H]-folic acid from human folate receptor-alpha expressed in Chinese hamster RT16 cells after 15 mins; type: cell-based; outline: as §2
Sequence of Folate receptor alpha (Homo sapiens) (P15328 25-234 limits assumed): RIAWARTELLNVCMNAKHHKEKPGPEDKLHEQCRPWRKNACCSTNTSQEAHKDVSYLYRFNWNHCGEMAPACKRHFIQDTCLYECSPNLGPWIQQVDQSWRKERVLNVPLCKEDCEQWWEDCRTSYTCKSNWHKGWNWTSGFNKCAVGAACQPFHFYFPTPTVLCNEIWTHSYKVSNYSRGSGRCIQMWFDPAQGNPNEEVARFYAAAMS

[15] = target: T1, Trifunctional purine biosynthetic protein adenosine-3 (Homo sapiens, UniProt P22102); test: In situ inhibition of GRAFTase in human KB cells assessed as incorporation of [14C]-glycine into [14C]-formyl GAR preincubated for 30 mins followed by [14C]-glycine addition measured after 15 hrs
T1 sequence (P22102 whole entry): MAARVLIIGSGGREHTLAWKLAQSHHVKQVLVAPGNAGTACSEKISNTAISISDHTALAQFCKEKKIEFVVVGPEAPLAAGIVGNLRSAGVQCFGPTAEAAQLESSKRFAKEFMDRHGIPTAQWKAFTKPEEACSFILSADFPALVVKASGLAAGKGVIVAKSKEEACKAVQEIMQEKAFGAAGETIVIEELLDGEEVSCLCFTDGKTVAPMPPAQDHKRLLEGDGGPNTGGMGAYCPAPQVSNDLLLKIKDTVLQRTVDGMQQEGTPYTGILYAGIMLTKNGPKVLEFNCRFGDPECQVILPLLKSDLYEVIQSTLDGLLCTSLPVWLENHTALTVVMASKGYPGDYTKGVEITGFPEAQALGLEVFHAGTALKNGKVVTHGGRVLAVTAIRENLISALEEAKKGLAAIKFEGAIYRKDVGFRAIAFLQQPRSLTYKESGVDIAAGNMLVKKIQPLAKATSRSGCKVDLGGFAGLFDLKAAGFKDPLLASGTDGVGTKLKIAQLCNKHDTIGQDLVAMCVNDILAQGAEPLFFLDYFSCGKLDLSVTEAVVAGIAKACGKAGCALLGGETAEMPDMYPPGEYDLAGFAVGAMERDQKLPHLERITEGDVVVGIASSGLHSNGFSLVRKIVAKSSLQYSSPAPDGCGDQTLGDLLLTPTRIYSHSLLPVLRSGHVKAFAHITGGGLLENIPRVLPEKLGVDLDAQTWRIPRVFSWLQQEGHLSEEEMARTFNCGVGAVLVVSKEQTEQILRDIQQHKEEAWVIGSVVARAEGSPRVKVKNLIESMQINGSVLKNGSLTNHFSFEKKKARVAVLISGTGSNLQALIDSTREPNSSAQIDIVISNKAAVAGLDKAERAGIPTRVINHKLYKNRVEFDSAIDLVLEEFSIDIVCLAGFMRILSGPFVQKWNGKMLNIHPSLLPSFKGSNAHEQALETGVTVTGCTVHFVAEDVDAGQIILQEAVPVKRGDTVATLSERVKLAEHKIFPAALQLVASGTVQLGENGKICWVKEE

[16] = test system: KB; test: Growth inhibition of human KB cells by CellTiter Blue fluorescence dye-based assay in presence of adenosine and AICA; type: functional, cell-based; outline: as §3
[17] = target: T2, Dihydrofolate reductase (Homo sapiens) (UniProt P00374); test: Inhibition of recombinant DHFR (unknown origin)
T2 sequence (whole entry): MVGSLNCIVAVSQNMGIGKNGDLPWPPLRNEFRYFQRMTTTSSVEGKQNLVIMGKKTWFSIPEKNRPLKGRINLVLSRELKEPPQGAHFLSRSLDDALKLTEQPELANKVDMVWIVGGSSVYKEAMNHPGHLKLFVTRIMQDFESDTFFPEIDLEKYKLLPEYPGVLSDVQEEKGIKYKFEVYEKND

| IC50 [6] [nM] | IC50 [10] [nM] | inhibition [11] | inhibition [14] | SMILES | IC50 [1] [nM] | IC50 [2] [nM] | IC50 [3] [nM] | IC50 [4] [nM] | IC50 [5] [nM] | IC50 [7] [nM] | IC50 [8] [nM] | IC50 [9] [nM] | inhibition [12] | growth inhibition (GI) [13] | IC50 [15] [nM] | growth inhibition (GI) [16] | inhibition [17] |
| --- | --- | --- | --- | --- | --- | --- | --- | --- | --- | --- | --- | --- | --- | --- | --- | --- | --- |
| – | – | – | – | Nc1nc2c(c(=O)[nH]1)C[C@@H](CCc1ccc(C(=O)N[C@@H](CCC(=O)O)C(=O)O)cc1)CN2 [LOMETREXOL] | > 1000 | – | – | – | – | – | – | – | – | – | – | – | – |
| > 1000 | > 1000 | – | – | Nc1nc2[nH]c(CCCCCCC(=O)O)cc2c(=O)[nH]1 | > 1000 | > 1000 | > 1000 | > 1000 | > 1000 | > 1000 | > 1000 | > 1000 | – | – | – | – | – |
| – | – | – | – | Nc1nc2[nH]c(CCCCCc3ccc(C(=O)N[C@@H](CCC(=O)O)C(=O)O)cc3)cc2c(=O)[nH]1 | > 1000 | > 1000 | – | – | – | – | – | – | – | – | – | – | – |
| 1.94 | 0.47 | – | – | C#CCC(Cc1cnc2nc(N)nc(N)c2n1)c1ccc(C(=O)N[C@@H](CCC(=O)O)C(=O)O)cc1 (mixture of isomers) [PRALATREXATE] | > 1000 | 57 | 0.69 | 819 | > 1000 | – | 168 | – | – | – | – | – | – |
| > 10000 | 200 | Active | Active | Nc1nc2[nH]c(CCCCCC(=O)N[C@@H](CCC(=O)O)C(=O)O)cc2c(=O)[nH]1 | > 1000 | > 1000 | > 1000 | > 1000 | > 1000 | 214 | > 1000 | > 1000 | – | – | – | – | – |
| – | – | – | – | Cc1nc(=O)c2cc(CN(C)c3ccc(C(=O)N[C@@H](CCC(=O)O)C(=O)O)s3)ccc2[nH]1 [RALTITREXED] | > 1000 | – | – | – | – | – | – | – | – | – | – | – | – |
| > 1000 | > 1000 | – | – | Nc1nc2[nH]c(CCCCCCCC(=O)O)cc2c(=O)[nH]1 | > 1000 | > 1000 | > 1000 | > 1000 | > 1000 | > 1000 | > 1000 | > 1000 | – | – | – | – | – |
| – | – | Active | Active | Nc1nc(=O)c2nc(CNc3ccc(C(=O)N[C@@H](CCC(=O)O)C(=O)O)cc3)cnc2[nH]1 | – | – | – | – | – | – | – | – | – | – | – | – | – |
| – | – | – | – | CN(Cc1cnc2nc(N)nc(N)c2n1)c1ccc(C(=O)N[C@@H](CCC(=O)O)C(=O)O)cc1 [METHOTREXATE] | > 1000 | – | – | – | – | – | – | – | – | – | – | – | – |
| – | – | – | – | Nc1nc2[nH]c(CCCc3ccc(C(=O)N[C@@H](CCC(=O)O)C(=O)O)cc3)cc2c(=O)[nH]1 | > 1000 | – | – | – | – | – | – | – | – | – | – | – | – |
| > 1000 | > 1000 | inactive | Active | Nc1nc2[nH]c(CCCCCCCCC(=O)O)cc2c(=O)[nH]1 | > 1000 | > 1000 | > 1000 | > 1000 | > 100 | > 1000 | > 10000 | > 1000 | – | – | – | – | – |
| > 1000 | > 1000 | – | – | Nc1nc2[nH]c(CCCCCC(=O)O)cc2c(=O)[nH]1 | > 1000 | > 1000 | > 1000 | > 1000 | > 1000 | > 1000 | > 1000 | > 1000 | – | – | – | – | – |
| – | – | – | – | Nc1nc2[nH]c(CCCCCCc3ccc(C(=O)N[C@@H](CCC(=O)O)C(=O)O)cc3)cc2c(=O)[nH]1 | > 1000 | > 1000 | – | – | – | – | – | – | – | – | – | – | – |
| – | – | – | – | Nc1nc2[nH]c(CCCCc3ccc(C(=O)N[C@@H](CCC(=O)O)C(=O)O)cc3)cc2c(=O)[nH]1 | > 1000 | – | – | – | – | – | – | – | – | – | – | – | – |
| > 1000 | 1.48 | Active | Active | Nc1nc2[nH]c(CCCCCCCCC(=O)N[C@@H](CCC(=O)O)C(=O)O)cc2c(=O)[nH]1 | > 1000 | > 1000 | > 1000 | > 1000 | > 10000 | 3.99 | 12.3 | > 1000 | inactive | Active | 9.62 | inactive | inactive |

| SMILES | IC50 [6] [nM] | IC50 [10] [nM] | inhibition [11] | inhibition [14] | IC50 [1] [nM] | IC50 [2] [nM] | IC50 [3] [nM] | IC50 [4] [nM] | IC50 [5] [nM] | IC50 [7] [nM] | IC50 [8] [nM] | IC50 [9] [nM] | inhibition [12] | growth inhibition (GI) [13] | IC50 [15] [nM] | growth inhibition (GI) [16] | inhibition [17] |
| --- | --- | --- | --- | --- | --- | --- | --- | --- | --- | --- | --- | --- | --- | --- | --- | --- | --- |
| Nc1nc2[nH]c(CCCCCCC(=O)N[C@@H](CCC(=O)O)C(=O)O)cc2c(=O)[nH]1 | > 1000 | 7.9 | Active | Active | > 1000 | > 1000 | > 1000 | > 1000 | > 1000 | 10.6 | 47.1 | > 1000 | inactive | Active | 2.89 | inactive | inactive |
| Nc1nc2[nH]c(CCCCCCCC(=O)N[C@@H](CCC(=O)O)C(=O)O)cc2c(=O)[nH]1 | > 1000 | 1.1 | Active | Active | > 1000 | > 1000 | > 1000 | > 1000 | > 1000 | 0.87 | 8.54 | > 1000 | inactive | Active | 5.49 | inactive | inactive |
